≈ marks a conversion by molar mass, not a printed value. Calls of active or inactive are those of the source. The calls are words filed in the database; no cut-off is given here.
Experiments:
Leishmania major = test: Antileishmanial activity against Leishmania major; assay type: functional, organism-based
Pseudomonas [1] = test: Antibacterial activity against Pseudomonas pallida assessed as zone of inhibition at 1.0 mg/mL by agar well diffusion method; assay type: functional; settings: for zone of inhibition at 1000 µg/mL: read-out: IZ
Procedure, shortened: (§1)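 Agar well diffusion with pure compounds loaded into wells at 1.0 mg/mL. Zone of inhibition read in mm. Ampicillin is the reference for Gram-positive strains and gentamicin for Gram-negative strains.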

Acetylcholinesterase = Acetylcholinesterase (Homo sapiens, UniProt P22303); test: Inhibition of acetylcholinesterase
Enterococcus faecalis [2] = test: Antibacterial activity against Streptococcus faecalis assessed as zone of inhibition at 1.0 mg/mL by agar well diffusion method; assay type: functional; settings: for zone of inhibition at 1000 µg/mL: read-out: IZ; procedure, shortened: as §1
Micrococcus luteus [3] = test: Antibacterial activity against Micrococcus luteus assessed as zone of inhibition at 1.0 mg/mL by agar well diffusion method; assay type: functional; settings: for zone of inhibition at 1000 µg/mL: read-out: IZ; procedure, shortened: as §1
Bacillus subtilis [4] = test: Antibacterial activity against Bacillus subtilis by agar well diffusion method; assay type: functional
Micrococcus luteus [5] = test: Antibacterial activity against Micrococcus luteus by agar well diffusion method; assay type: functional
Cholinesterase = Cholinesterase (Homo sapiens, UniProt P06276); test: Inhibition of butyrylcholinesterase
Procedure, shortened: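 In vitro enzyme inhibition assay, reported as IC50 with the standard error of the mean from five assays.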

Bacillus subtilis [6] = test: Antibacterial activity against Bacillus subtilis assessed as zone of inhibition at 1.0 mg/mL by agar well diffusion method; assay type: functional; settings: read-out: IZ; procedure, shortened: as §1
Pseudomonas [7] = test: Antibacterial activity against Pseudomonas pallida by agar well diffusion method; assay type: functional
Bacillus subtilis [8] = test: Antibacterial activity against Bacillus subtilis assessed as zone of inhibition at 0.25 mg/mL by agar well diffusion method; assay type: functional; settings: read-out: IZ
Procedure, shortened: (§2)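 Reference antibiotic (ampicillin for these Gram-positive strains) tested by agar well diffusion at 0.25 mg/mL. Inhibition zone diameter recorded in mm.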

Micrococcus luteus [9] = test: Antibacterial activity against Micrococcus luteus assessed as zone of inhibition at 0.25 mg/mL by agar well diffusion method; assay type: functional; settings: read-out: IZ; procedure, shortened: as §2
Enterococcus faecalis [10] = test: Antibacterial activity against Streptococcus faecalis assessed as zone of inhibition at 0.25 mg/mL by agar well diffusion method; assay type: functional; settings: read-out: IZ; procedure, shortened: as §2

Cholinesterase, sequence (P06276 whole entry): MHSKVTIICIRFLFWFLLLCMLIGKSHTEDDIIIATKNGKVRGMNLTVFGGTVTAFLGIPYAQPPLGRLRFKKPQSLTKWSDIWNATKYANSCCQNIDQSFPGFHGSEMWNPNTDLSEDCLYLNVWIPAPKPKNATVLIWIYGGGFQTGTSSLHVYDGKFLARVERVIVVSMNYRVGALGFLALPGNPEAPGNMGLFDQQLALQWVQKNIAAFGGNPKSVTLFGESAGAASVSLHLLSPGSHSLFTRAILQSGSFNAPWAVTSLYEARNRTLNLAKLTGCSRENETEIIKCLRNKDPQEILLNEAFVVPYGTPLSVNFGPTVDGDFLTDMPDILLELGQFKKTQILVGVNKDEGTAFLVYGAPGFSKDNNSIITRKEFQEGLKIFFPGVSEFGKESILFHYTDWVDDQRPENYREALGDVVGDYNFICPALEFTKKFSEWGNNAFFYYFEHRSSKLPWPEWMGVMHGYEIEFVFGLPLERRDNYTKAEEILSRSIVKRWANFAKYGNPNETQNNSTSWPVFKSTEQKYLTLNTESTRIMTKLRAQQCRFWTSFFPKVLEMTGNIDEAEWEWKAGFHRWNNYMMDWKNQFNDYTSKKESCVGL
Acetylcholinesterase, sequence (P22303 whole entry, the tested form may be a part): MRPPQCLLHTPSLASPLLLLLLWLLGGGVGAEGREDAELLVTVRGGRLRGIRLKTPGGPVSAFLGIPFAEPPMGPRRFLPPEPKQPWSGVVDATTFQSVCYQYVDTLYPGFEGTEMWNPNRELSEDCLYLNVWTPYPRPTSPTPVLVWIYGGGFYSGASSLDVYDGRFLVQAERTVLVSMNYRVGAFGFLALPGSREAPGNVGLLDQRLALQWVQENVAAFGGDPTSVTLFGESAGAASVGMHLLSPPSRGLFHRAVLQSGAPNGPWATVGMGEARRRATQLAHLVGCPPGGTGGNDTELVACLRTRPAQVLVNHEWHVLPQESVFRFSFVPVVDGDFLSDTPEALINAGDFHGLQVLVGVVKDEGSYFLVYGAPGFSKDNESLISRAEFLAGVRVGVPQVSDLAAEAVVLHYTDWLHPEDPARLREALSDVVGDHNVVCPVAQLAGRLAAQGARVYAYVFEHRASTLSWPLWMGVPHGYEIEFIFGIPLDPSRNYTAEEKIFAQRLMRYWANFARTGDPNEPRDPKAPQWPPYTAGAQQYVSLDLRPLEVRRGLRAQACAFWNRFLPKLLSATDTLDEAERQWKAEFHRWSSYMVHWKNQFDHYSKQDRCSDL

Row | IC50 (Leishmania major) [µM] | SMILES | zone of inhibition at 1000 µg/mL (Pseudomonas [1]) [mm] | IC50 (Acetylcholinesterase) [µM] | zone of inhibition at 1000 µg/mL (Enterococcus faecalis [2]) [mm] | zone of inhibition at 1000 µg/mL (Micrococcus luteus [3]) [mm] | MIC (Bacillus subtilis [4]) [µM] | MIC (Micrococcus luteus [5]) [µM] | IC50 (Cholinesterase) [µM] | zone of inhibition at 1000 µg/mL (Bacillus subtilis [6]) [mm] | MIC (Pseudomonas [7]) [µM] | Activity (Pseudomonas [1]) | Activity (Enterococcus faecalis [2]) | Activity (Micrococcus luteus [3]) | zone of inhibition at 250 µg/mL (Bacillus subtilis [8]) [mm] | zone of inhibition at 250 µg/mL (Micrococcus luteus [9]) [mm] | zone of inhibition at 250 µg/mL (Enterococcus faecalis [10]) [mm]
1 | 0.5 | C[C@@H]1[C@H](O)[C@@H](C)/C=C/C=C/C=C/C=C/C=C/C=C/C=C/[C@H](O[C@@H]2O[C@H](C)[C@@H](O)[C@H](N)[C@@H]2O)C[C@@H]2O[C@](O)(C[C@@H](O)C[C@@H](O)[C@H](O)CC[C@@H](O)C[C@@H](O)CC(=O)O[C@H]1C)C[C@H](O)[C@H]2C(=O)O [AMPHOTERICIN B] | – | – | – | – | – | – | – | – | – | – | – | – | – | – | –
2 | 7.5 | N=C(N)c1ccc(OCCCCCOc2ccc(C(=N)N)cc2)cc1 [PENTAMIDINE] | – | – | – | – | – | – | – | – | – | – | – | – | – | – | –
3 | – | CN[C@@H](C)[C@H]1CC[C@H]2[C@@H]3CC=C4C(=O)[C@@H](NC(=O)C=C(C)C)CC[C@]4(C)[C@H]3CC[C@]12C | – | 9.9 | – | – | 568 (≈ 242 µg/mL) | – | 0.6 | 9 | – | inactive | inactive | inactive | – | – | –
4 | – | CC1(C)S[C@@H]2[C@H](NC(=O)[C@H](N)c3ccccc3)C(=O)N2[C@H]1C(=O)O [AMPICILLIN] | – | – | – | – | 89.7 (≈ 31.3 µg/mL) | 5.6 (≈ 1.96 µg/mL) | – | – | – | – | – | – | 29 | 26 | 25
5 | 22.4 | C[C@@H]([C@H]1CC[C@H]2[C@@H]3CC[C@H]4C(=O)C(NC=O)=CC[C@]4(C)[C@H]3CC[C@]12C)N(C)C [HOOKERIANAMIDE H] | – | – | – | 11 | 324 (≈ 125 µg/mL) | 324 (≈ 125 µg/mL) | – | 11.5 | – | inactive | inactive | – | – | – | –
6 | 21.3 | C/C=C(\C)C(=O)NC1=CC[C@@]2(C)C(=CC[C@H]3[C@@H]4CC[C@H]([C@H](C)NC)[C@@]4(C)CC[C@@H]32)C1=O | 16.5 | – | 10 | 12.5 | 35.6 (≈ 15.1 µg/mL) | 143 (≈ 60.6 µg/mL) | – | 20 | 35.6 (≈ 15.1 µg/mL) | – | – | – | – | – | –
7 | 8.8 | CN[C@@H](C)[C@H]1CC[C@H]2[C@@H]3CC[C@H]4C[C@@H](N(C)C(=O)c5ccccc5)CC[C@]4(C)[C@H]3CC[C@]12C [HOOKERIANAMIDE I] | 18.5 | – | 8 | 18 | 69.4 (≈ 31.3 µg/mL) | 34.7 (≈ 15.6 µg/mL) | – | 17.5 | 69.4 (≈ 31.3 µg/mL) | – | – | – | – | – | –
8 | – | C[C@@H]([C@H]1CC[C@H]2[C@@H]3CC[C@H]4C[C@@H](N(C)C)CC[C@]4(C)[C@H]3CC[C@]12C)N(C)C | 14.5 | 22.1 | 8 | 11 | 83.5 (≈ 31.3 µg/mL) | 167 (≈ 62.6 µg/mL) | 1.6 | 19 | 167 (≈ 62.6 µg/mL) | – | – | – | – | – | –
9 | – | C[C@@H]([C@H]1CC[C@H]2[C@@H]3CC[C@H]4C[C@@H](N)CC[C@]4(C)[C@H]3CC[C@]12C)N(C)C [CHONEMORPHINE] | 14 | 28 | 10 | 11.5 | 90.3 (≈ 31.3 µg/mL) | 90.3 (≈ 31.3 µg/mL) | 0.5 | 16.5 | 181 (≈ 62.6 µg/mL) | – | – | – | – | – | –
10 | 3.3 | CN[C@@H](C)[C@H]1CC[C@H]2[C@@H]3CC[C@H]4[C@@H](OC(C)=O)[C@@H](NC(=O)C=C(C)C)CC[C@]4(C)[C@H]3CC[C@]12C [VAGENINE A] | 13.5 | – | 10 | – | 64.3 (≈ 30.4 µg/mL) | – | – | 17 | 64.3 (≈ 30.4 µg/mL) | – | – | inactive | – | – | –

Row | SMILES | IC50 (Leishmania major) [µM] | zone of inhibition at 1000 µg/mL (Pseudomonas [1]) [mm] | IC50 (Acetylcholinesterase) [µM] | zone of inhibition at 1000 µg/mL (Enterococcus faecalis [2]) [mm] | zone of inhibition at 1000 µg/mL (Micrococcus luteus [3]) [mm] | MIC (Bacillus subtilis [4]) [µM] | MIC (Micrococcus luteus [5]) [µM] | IC50 (Cholinesterase) [µM] | zone of inhibition at 1000 µg/mL (Bacillus subtilis [6]) [mm] | MIC (Pseudomonas [7]) [µM] | Activity (Pseudomonas [1]) | Activity (Enterococcus faecalis [2]) | Activity (Micrococcus luteus [3]) | zone of inhibition at 250 µg/mL (Bacillus subtilis [8]) [mm] | zone of inhibition at 250 µg/mL (Micrococcus luteus [9]) [mm] | zone of inhibition at 250 µg/mL (Enterococcus faecalis [10]) [mm]
11 | C[C@@H]([C@H]1CC=C2[C@@H]3CCC4=C[C@@H](N(C)C)CC[C@]4(C)[C@H]3CC[C@@]21C)N(C)C [HOOKERIANAMIDE K] | 6.8 | 10.5 | 24.2 | 10 | 9.5 | 338 (≈ 125 µg/mL) | 651 (≈ 241 µg/mL) | 4 | 13 | 169 (≈ 62.6 µg/mL) | – | – | – | – | – | –
12 | CC(C)=CC(=O)N[C@H]1CC[C@@]2(C)[C@@H](CC[C@@H]3[C@@H]2CC[C@]2(C)C([C@H](C)N(C)C)=CC[C@@H]32)[C@H]1O [HOOKERIANAMIDE J] | 11.3 | 12 | 48.5 | – | – | 141 (≈ 62.6 µg/mL) | – | 0.8 | 15 | 70.7 (≈ 31.3 µg/mL) | – | inactive | inactive | – | – | –
13 | C/C=C(\C)C(=O)N[C@H]1CC[C@]2(C)[C@H]3CC[C@]4(C)[C@@H]([C@H](C)NC)CC[C@H]4[C@@H]3CC[C@H]2[C@H]1OC(C)=O [SARCOVAGINE C] | 1.5 | 17.5 | 8.1 | 12 | 13.5 | 64.3 (≈ 30.4 µg/mL) | 64.3 (≈ 30.4 µg/mL) | 0.4 | 20 | 32.1 (≈ 15.2 µg/mL) | – | – | – | – | – | –
